Series [1] has as its target Trypanothione reductase (Trypanosoma cruzi) (UniProt P28593). Description: Inhibition of Trypanosoma cruzi trypanothione reductase assessed as volume activity per min at 100 uM after 24 hrs. The procedure, abridged: (§1)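 Time-dependent inactivation: 170 mU recombinant TR incubated at 25 °C in 40 mM HEPES, 1 mM EDTA, pH 7.5 with 100 µM inhibitor, with or without 160 µM NADPH, for 0-24 h. Aliquots diluted 200-fold and residual activity measured in the standard NADPH/TS2 assay at 340 nm. Controls: TR plus NADPH with DMSO, and TR plus inhibitor.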

Series [2] has the same target. The series can be described thus: Inhibition of Trypanosoma cruzi trypanothione reductase assessed as volume activity per min at 100 uM in presence of NADPH after 1 hr. The essentials: as §1
Series [3] can be described thus: Selectivity index, ratio of IC50 for human THP1 cells to IC50 for Trypanosoma cruzi Tulahuen 2. It counts as functional, THP-1.
The target in series [4] is Cruzipain (Trypanosoma cruzi) (UniProt P25779). The series can be described thus: Inhibition of Trypanosoma cruzi Tulahuen 2 cruzipain at 50 uM. The procedure, abridged:
(§2)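 Cruzipain purified from Tulahuen 2 epimastigotes by ConA-Sepharose affinity chromatography. Assayed in 50 mM Tris-acetate pH 8.0 with 0.3 mM Bz-Pro-Phe-Arg-pNA and 10 mM β-mercaptoethanol, A410 followed at 30 °C. Inhibitors added in DMSO, controls with matching DMSO, E-64 as reference. Tested at 10-100 µM; means of at least two measurements.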

The test system of series [5] is Trypanosoma cruzi. The series can be described thus: Antitrypanosomal activity against Trypanosoma cruzi CL Brener. It counts as functional, organism-based. The procedure, abridged: (§3)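 Epimastigotes from 5-day stationary culture inoculated at 1 × 10^6 cells/mL into medium with compound added from DMSO stock (final DMSO ≤0.4%; control 0.4% DMSO, no compound). Growth followed by A600; % inhibition from day 0 and day 5 absorbance versus control. IC50 = concentration reducing the day-5 absorbance ratio to 50%. Single-dose screen at 25 µM. Means of three experiments.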

For series [6], the system named is Trypanosoma cruzi. The series can be described thus: Antitrypanosomal activity against Trypanosoma cruzi Tulahuen 2. The series is classed as functional, organism-based. The procedure, abridged: as §3
Another series has as its system Mus musculus. The series can be described thus: Toxicity in Trypanosoma cruzi Tulahuen 2 infected Swiss mouse model of Chagas disease at 60 mg/kg, po. The note with it: in vivo.
The test system of series [7] is Trypanosoma cruzi. The series can be described thus: Antitrypanosomal activity against Trypanosoma cruzi Y. It counts as functional, organism-based. The essentials:
as §3

The target in series [8] is Trypanothione reductase (Trypanosoma cruzi) (UniProt P28593). The series can be described thus: Inhibition of Trypanosoma cruzi trypanothione reductase assessed as volume activity per min at 100 uM in presence of NADPH after 24 hrs. The essentials: as §1
For series [9] the target is unchanged. Description: Inhibition of Trypanosoma cruzi trypanothione reductase assessed as volume activity per min at 100 uM after 3 hrs. The procedure, abridged:
as §1

For the next series, the system named is THP-1. Description: Cytotoxicity against human THP1 cells after 48 hrs. Particulars: THP-1, 48 h. The series is classed as cell-based. The procedure, abridged: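 THP-1 human macrophages in RPMI 1640 with 20% heat-inactivated FCS, left to attach 48 h at 37 °C, 5% CO2. Exposed to compounds at 25-1000 µM for 48 h, washed, then MTT 0.4 mg/mL for 3 h. Formazan dissolved in DMSO and read at OD595; % cytotoxicity corrected for compound-in-medium blanks. Triplicates per concentration, six growth controls; mean of two experiments.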

Series [10] in a line: Selectivity index, ratio of IC50 for human THP1 cells to IC50 for Trypanosoma cruzi CL Brener. The series is classed as functional, THP-1.
Series [11] can be described thus: Selectivity index, ratio of IC50 for human THP1 cells to IC50 for Trypanosoma cruzi Y. It counts as functional, THP-1.
Series [12] concerns the target Trypanothione reductase (Trypanosoma cruzi) (UniProt P28593). Description: Inhibition of Trypanosoma cruzi trypanothione reductase assessed as volume activity per min at 100 uM after 1 hr. The essentials: as §1
In series [13] the target is Cruzipain (Trypanosoma cruzi) (UniProt P25779). Description: Inhibition of Trypanosoma cruzi Tulahuen 2 cruzipain at 20 uM. The procedure, abridged: as §2
In series [14] the test system is Trypanosoma cruzi. Description: Antitrypanosomal activity against Trypanosoma cruzi Tulahuen 2 infected Swiss mouse model of Chagas disease at 60 mg/kg, po after 35 days post infection.
Series [15] has as its target Cruzipain (Trypanosoma cruzi) (UniProt P25779). Description: Inhibition of Trypanosoma cruzi Tulahuen 2 cruzipain at 100 uM. The essentials: as §2
Series [16] has the same target. Description: Inhibition of Trypanosoma cruzi Tulahuen 2 cruzipain at 10 uM. The procedure, abridged: as §2
Series [17] deals with Trypanothione reductase (Trypanosoma cruzi) (UniProt P28593). The series can be described thus: Inhibition of Trypanosoma cruzi trypanothione reductase assessed as volume activity per minute at 100 uM.
Series [18] concerns Trypanosoma cruzi. Description: Antitrypanosomal activity against Trypanosoma cruzi Tulahuen 2 infected Swiss mouse model of Chagas disease at 60 mg/kg, po after 41 days post infection.
Series [19] concerns the target Trypanothione reductase (Trypanosoma cruzi) (UniProt P28593). The series can be described thus: Inhibition of Trypanosoma cruzi trypanothione reductase assessed as volume activity per min at 100 uM in presence of NADPH. The procedure, abridged:
as §1

Each structure is given as a SMILES string. The source made the active and inactive calls. The rule behind the calls is not given here.

Trypanothione reductase (Trypanosoma cruzi), sequence (P28593 whole entry, looked up): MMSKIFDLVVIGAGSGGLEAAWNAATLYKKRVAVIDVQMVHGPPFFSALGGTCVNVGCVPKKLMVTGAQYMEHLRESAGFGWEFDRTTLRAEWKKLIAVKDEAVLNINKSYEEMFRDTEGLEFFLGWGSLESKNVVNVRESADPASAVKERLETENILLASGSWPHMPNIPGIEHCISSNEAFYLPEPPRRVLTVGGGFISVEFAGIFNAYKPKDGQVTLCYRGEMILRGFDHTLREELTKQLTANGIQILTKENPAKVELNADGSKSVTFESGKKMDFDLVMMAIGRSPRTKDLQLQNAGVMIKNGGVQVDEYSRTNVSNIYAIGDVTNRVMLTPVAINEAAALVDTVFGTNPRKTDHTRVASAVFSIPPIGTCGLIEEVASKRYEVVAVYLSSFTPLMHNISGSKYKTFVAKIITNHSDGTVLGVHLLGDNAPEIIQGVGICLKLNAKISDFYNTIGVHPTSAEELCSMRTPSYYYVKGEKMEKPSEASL
Cruzipain (Trypanosoma cruzi), sequence (P25779 123-467 limits assumed): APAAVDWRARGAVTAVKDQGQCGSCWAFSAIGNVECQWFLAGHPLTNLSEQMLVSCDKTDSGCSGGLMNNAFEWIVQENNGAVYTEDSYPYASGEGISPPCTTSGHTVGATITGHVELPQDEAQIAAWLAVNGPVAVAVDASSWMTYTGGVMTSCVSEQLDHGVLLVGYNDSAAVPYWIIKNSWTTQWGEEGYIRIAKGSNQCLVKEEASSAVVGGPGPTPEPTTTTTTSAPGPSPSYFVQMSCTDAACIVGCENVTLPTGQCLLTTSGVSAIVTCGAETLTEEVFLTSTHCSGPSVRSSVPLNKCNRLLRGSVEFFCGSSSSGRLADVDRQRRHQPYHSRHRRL

On to `[O-][n+]1onc2cc(/C=C\[S+]([O-])c3ccccc3)ccc21` (stereo unspecified), for which the deltaA in series [1] turned out to be 0.108; in [2], 0.107; in series [8] it was 0.081; in series [9], 0.09; in [12] it was 0.107; in series [17], 0.101. In addition, the deltaA in [19] is 0.107. Also, the “Ratio IC50” value in [3] is reported as 150; in [10] it was 21; in [11] it was 70. Besides, the inhibition was found to be 8% in series [4], 23% in [13], 3% in [15] and 0% in series [16]. Moreover, the concentration for half-maximal inhibition (IC50) in the series with Trypanosoma cruzi [5] was 5 µM; in the series with Trypanosoma cruzi [6] it was 0.7 µM; in the series on Trypanosoma cruzi [7], 1.5 µM; in the series on THP-1, 105 µM. In addition, the Activity entry with Mus musculus is “Non-toxic”. For the same molecule, the result in the series on Trypanosoma cruzi [14] and in the series with Trypanosoma cruzi [18] was Active.

The values above are taken from ChEMBL document CHEMBL1138265, “In vivo anti-Chagas vinylthio-, vinylsulfinyl-, and vinylsulfonylbenzofuroxan derivatives” (J Med Chem, 2007).
